{
  "source": "ChEMBL document CHEMBL4689842",
  "about": "“EUbOPEN Chemogenomics Library wave 1” (2021)",
  "tested_on": "Fibroblast",
  "test": "Multiplex assay against human fibroblast",
  "type": "toxicity, cell-based",
  "procedure,_shortened": "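Values for tubulin, mitochondrial-mass and membrane-permeability phenotypes are per cents of cells with healthy nuclei. These cells were identified by CellPathfinder machine-learning gating of live cells that had been stained at seeding with Hoechst33342, BioTracker Green Microtubule Cytoskeleton Dye, MitoTracker Red and Annexin V Alexa Fluor 680 and imaged on a CQ1 microscope at 37°C and 5% CO2 after compound addition. The gating first set Hoechst high-intensity objects apart from normal cells, then split normal cells into healthy, pyknosed or fragmented nuclei, and pyknosed cells into mitotic or apoptotic.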",
  "key": {"[1]": {"conditions": "12 h, 1 µM, compound concentration 1 uM, replicate 1"}, "[2]": {"conditions": "12 h, 1 µM, compound concentration 1 uM, replicate 2"}, "[3]": {"conditions": "12 h, 10 µM, compound concentration 10 uM, replicate 1"}, "[4]": {"conditions": "12 h, 10 µM, compound concentration 10 uM, replicate 2"}, "[5]": {"conditions": "24 h, 1 µM, compound concentration 1 uM, replicate 1"}, "[6]": {"conditions": "24 h, 1 µM, compound concentration 1 uM, replicate 2"}, "[7]": {"conditions": "24 h, 10 µM, compound concentration 10 uM, replicate 1"}, "[8]": {"conditions": "24 h, 10 µM, compound concentration 10 uM, replicate 2"}},
  "data": [
    {"smiles": "CC[C@H](Nc1ncnc2[nH]cnc12)c1nc2cccc(F)c2c(=O)n1-c1ccccc1", "note": "[IDELALISIB]", "values": [
      {"measurement": "Population Apoptotic (%)", "setting": "[1]", "result": 91, "unit": "%"},
      {"measurement": "Population Fragmented Nuclei (%)", "setting": "[1]", "result": 26, "unit": "%"},
      {"measurement": "Population Healthy Nuclei (%)", "setting": "[1]", "result": 56, "unit": "%"},
      {"measurement": "Population Hoechst High Intensity Objects (%)", "setting": "[1]", "result": 11, "unit": "%"},
      {"measurement": "Population Membrane Permeable-Phenotype (%)", "setting": "[1]", "result": 12, "unit": "%"},
      {"measurement": "Population Mitochondria Different-Phenotype (%)", "setting": "[1]", "result": 1, "unit": "%"},
      {"measurement": "Population Mitotic Cells (%)", "setting": "[1]", "result": 8, "unit": "%"},
      {"measurement": "Population Normal (%)", "setting": "[1]", "result": 88, "unit": "%"},
      {"measurement": "Population Pyknosed Nuclei (%)", "setting": "[1]", "result": 17, "unit": "%"},
      {"measurement": "Population Tubulin-Different-Phenotype (%)", "setting": "[1]", "result": 20, "unit": "%"},
      {"measurement": "Total Cell Count", "setting": "[1]", "result": 222},
      {"measurement": "Population Apoptotic (%)", "setting": "[2]", "result": 50, "unit": "%"},
      {"measurement": "Population Fragmented Nuclei (%)", "setting": "[2]", "result": 56, "unit": "%"},
      {"measurement": "Population Healthy Nuclei (%)", "setting": "[2]", "result": 34, "unit": "%"},
      {"measurement": "Population Hoechst High Intensity Objects (%)", "setting": "[2]", "result": 30, "unit": "%"},
      {"measurement": "Population Membrane Permeable-Phenotype (%)", "setting": "[2]", "result": 6, "unit": "%"},
      {"measurement": "Population Mitochondria Different-Phenotype (%)", "setting": "[2]", "result": 26, "unit": "%"},
      {"measurement": "Population Mitotic Cells (%)", "setting": "[2]", "result": 50, "unit": "%"},
      {"measurement": "Population Normal (%)", "setting": "[2]", "result": 69, "unit": "%"},
      {"measurement": "Population Pyknosed Nuclei (%)", "setting": "[2]", "result": 9, "unit": "%"},
      {"measurement": "Population Tubulin-Different-Phenotype (%)", "setting": "[2]", "result": 53, "unit": "%"},
      {"measurement": "Total Cell Count", "setting": "[2]", "result": 63},
      {"measurement": "Population Apoptotic (%)", "setting": "[3]", "result": 58, "unit": "%"},
      {"measurement": "Population Fragmented Nuclei (%)", "setting": "[3]", "result": 26, "unit": "%"},
      {"measurement": "Population Healthy Nuclei (%)", "setting": "[3]", "result": 59, "unit": "%"},
      {"measurement": "Population Hoechst High Intensity Objects (%)", "setting": "[3]", "result": 10, "unit": "%"},
      {"measurement": "Population Membrane Permeable-Phenotype (%)", "setting": "[3]", "result": 14, "unit": "%"},
      {"measurement": "Population Mitochondria Different-Phenotype (%)", "setting": "[3]", "result": 0, "unit": "%"},
      {"measurement": "Population Mitotic Cells (%)", "setting": "[3]", "result": 41, "unit": "%"},
      {"measurement": "Population Normal (%)", "setting": "[3]", "result": 89, "unit": "%"},
      {"measurement": "Population Pyknosed Nuclei (%)", "setting": "[3]", "result": 13, "unit": "%"},
      {"measurement": "Population Tubulin-Different-Phenotype (%)", "setting": "[3]", "result": 4, "unit": "%"},
      {"measurement": "Total Cell Count", "setting": "[3]", "result": 199},
      {"measurement": "Population Apoptotic (%)", "setting": "[4]", "result": 50, "unit": "%"},
      {"measurement": "Population Fragmented Nuclei (%)", "setting": "[4]", "result": 58, "unit": "%"},
      {"measurement": "Population Healthy Nuclei (%)", "setting": "[4]", "result": 33, "unit": "%"},
      {"measurement": "Population Hoechst High Intensity Objects (%)", "setting": "[4]", "result": 34, "unit": "%"},
      {"measurement": "Population Membrane Permeable-Phenotype (%)", "setting": "[4]", "result": 18, "unit": "%"},
      {"measurement": "Population Mitochondria Different-Phenotype (%)", "setting": "[4]", "result": 31, "unit": "%"},
      {"measurement": "Population Mitotic Cells (%)", "setting": "[4]", "result": 50, "unit": "%"},
      {"measurement": "Population Normal (%)", "setting": "[4]", "result": 65, "unit": "%"},
      {"measurement": "Population Pyknosed Nuclei (%)", "setting": "[4]", "result": 8, "unit": "%"},
      {"measurement": "Population Tubulin-Different-Phenotype (%)", "setting": "[4]", "result": 25, "unit": "%"},
      {"measurement": "Total Cell Count", "setting": "[4]", "result": 73},
      {"measurement": "Population Apoptotic (%)", "setting": "[5]", "result": 59, "unit": "%"},
      {"measurement": "Population Fragmented Nuclei (%)", "setting": "[5]", "result": 27, "unit": "%"},
      {"measurement": "Population Healthy Nuclei (%)", "setting": "[5]", "result": 54, "unit": "%"},
      {"measurement": "Population Hoechst High Intensity Objects (%)", "setting": "[5]", "result": 12, "unit": "%"},
      {"measurement": "Population Mitochondria Different-Phenotype (%)", "setting": "[5]", "result": 5, "unit": "%"},
      {"measurement": "Population Mitotic Cells (%)", "setting": "[5]", "result": 40, "unit": "%"},
      {"measurement": "Population Normal (%)", "setting": "[5]", "result": 87, "unit": "%"},
      {"measurement": "Population Pyknosed Nuclei (%)", "setting": "[5]", "result": 17, "unit": "%"},
      {"measurement": "Population Tubulin-Different-Phenotype (%)", "setting": "[5]", "result": 15, "unit": "%"},
      {"measurement": "Total Cell Count", "setting": "[5]", "result": 211},
      {"measurement": "Population Apoptotic (%)", "setting": "[6]", "result": 40, "unit": "%"},
      {"measurement": "Population Fragmented Nuclei (%)", "setting": "[6]", "result": 56, "unit": "%"},
      {"measurement": "Population Healthy Nuclei (%)", "setting": "[6]", "result": 30, "unit": "%"},
      {"measurement": "Population Hoechst High Intensity Objects (%)", "setting": "[6]", "result": 35, "unit": "%"},
      {"measurement": "Population Membrane Permeable-Phenotype (%)", "setting": "[6]", "result": 0, "unit": "%"},
      {"measurement": "Population Mitochondria Different-Phenotype (%)", "setting": "[6]", "result": 25, "unit": "%"},
      {"measurement": "Population Mitotic Cells (%)", "setting": "[6]", "result": 60, "unit": "%"},
      {"measurement": "Population Normal (%)", "setting": "[6]", "result": 65, "unit": "%"},
      {"measurement": "Population Pyknosed Nuclei (%)", "setting": "[6]", "result": 12, "unit": "%"},
      {"measurement": "Population Tubulin-Different-Phenotype (%)", "setting": "[6]", "result": 33, "unit": "%"},
      {"measurement": "Total Cell Count", "setting": "[6]", "result": 60},
      {"measurement": "Population Apoptotic (%)", "setting": "[7]", "result": 73, "unit": "%"},
      {"measurement": "Population Fragmented Nuclei (%)", "setting": "[7]", "result": 22, "unit": "%"},
      {"measurement": "Population Healthy Nuclei (%)", "setting": "[7]", "result": 59, "unit": "%"},
      {"measurement": "Population Hoechst High Intensity Objects (%)", "setting": "[7]", "result": 13, "unit": "%"},
      {"measurement": "Population Membrane Permeable-Phenotype (%)", "setting": "[7]", "result": 7, "unit": "%"},
      {"measurement": "Population Mitochondria Different-Phenotype (%)", "setting": "[7]", "result": 0, "unit": "%"},
      {"measurement": "Population Mitotic Cells (%)", "setting": "[7]", "result": 26, "unit": "%"},
      {"measurement": "Population Normal (%)", "setting": "[7]", "result": 86, "unit": "%"},
      {"measurement": "Population Pyknosed Nuclei (%)", "setting": "[7]", "result": 17, "unit": "%"},
      {"measurement": "Population Tubulin-Different-Phenotype (%)", "setting": "[7]", "result": 1, "unit": "%"},
      {"measurement": "Total Cell Count", "setting": "[7]", "result": 221},
      {"measurement": "Population Apoptotic (%)", "setting": "[8]", "result": 0, "unit": "%"},
      {"measurement": "Population Fragmented Nuclei (%)", "setting": "[8]", "result": 70, "unit": "%"},
      {"measurement": "Population Healthy Nuclei (%)", "setting": "[8]", "result": 25, "unit": "%"},
      {"measurement": "Population Hoechst High Intensity Objects (%)", "setting": "[8]", "result": 22, "unit": "%"},
      {"measurement": "Population Membrane Permeable-Phenotype (%)", "setting": "[8]", "result": 26, "unit": "%"},
      {"measurement": "Population Mitochondria Different-Phenotype (%)", "setting": "[8]", "result": 6, "unit": "%"},
      {"measurement": "Population Mitotic Cells (%)", "setting": "[8]", "result": 100, "unit": "%"},
      {"measurement": "Population Normal (%)", "setting": "[8]", "result": 77, "unit": "%"},
      {"measurement": "Population Pyknosed Nuclei (%)", "setting": "[8]", "result": 5, "unit": "%"},
      {"measurement": "Population Tubulin-Different-Phenotype (%)", "setting": "[8]", "result": 33, "unit": "%"},
      {"measurement": "Total Cell Count", "setting": "[8]", "result": 77}
    ]}
  ]
}
